Assay outcomes: PubChem, Johns Hopkins Ion Channel Center
Rows were chosen to be rich in hits. Some 3% of all compounds tested hit in one or more screens of this group.
Kir21 inh = inhibitors of mouse Kir2.1 inward-rectifier potassium channel. P35561. HEK293-Kir2.1, FluxOR thallium flux fluorescence; active compounds read low. B-score at 10 µM. hit rate 0.85% among 310,000. AID 1672;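 active means fluorescence ratio B-score at or below minus 3 SD of library scores, with starting-brightness B-score within 2 SD, cut at about -4.2 in these data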;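 further: channel flux triggered by added potassium and thallium sulfate stimulus; B-score of peak minus minimum fluorescence over baseline after thallium stimulus; more negative B-score means stronger Kir2.1 block with less thallium influx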
Target sequence (P35561 whole entry, looked up): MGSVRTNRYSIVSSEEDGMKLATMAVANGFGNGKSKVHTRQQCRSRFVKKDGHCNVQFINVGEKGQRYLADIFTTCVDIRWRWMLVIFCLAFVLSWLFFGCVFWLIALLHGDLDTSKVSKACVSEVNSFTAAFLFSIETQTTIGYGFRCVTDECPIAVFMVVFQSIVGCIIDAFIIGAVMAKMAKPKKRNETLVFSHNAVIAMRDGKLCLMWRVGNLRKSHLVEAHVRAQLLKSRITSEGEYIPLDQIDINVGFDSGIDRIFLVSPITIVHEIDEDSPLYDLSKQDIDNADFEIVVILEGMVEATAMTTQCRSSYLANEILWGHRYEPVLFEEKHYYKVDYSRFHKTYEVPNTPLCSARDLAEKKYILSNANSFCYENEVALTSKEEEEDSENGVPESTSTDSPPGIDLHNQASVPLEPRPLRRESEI
TRPC4 potent = allosterically enhances the mouse TRPC4 cation channel. Q9QUQ5. hit rate 0.42% among 310,000. HEK293 TRPC4beta/mu-opioid, DAMGO EC20, Fluo-4 Ca2+ flux; active compounds read high. B-score at 10 µM;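 active means B-score of calcium response area above 5 SD of library B-scores, with initial fluorescence ratio within 5 SD of library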
TRPC4 block = blocks the mouse TRPC4 cation channel; HEK293 TRPC4beta/mu-opioid, DAMGO-evoked Fluo4 calcium flux; active compounds read low; hit rate 0.39% among 300,000; B-score at 10 µM; Q9QUQ5;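 active means B-score over 3 SD under the library average, no early fluorescence shift, positive overall ratio signal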
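Assay system – HEK293 line stably carrying TRPC4beta and mu-opioid receptor · Doses – single dose · Detection – Fluo4 calcium-dye fluorescence, kinetic read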
TRPC6 inhibitor = blocks the mouse TRPC6 cation channel; B-score at 10 µM; HEK293-TRPC6, membrane potential dye, ACh-evoked depolarization; active compounds read low; hit rate 1.1% among 310,000; AID 2553;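 active means B-score under library mean minus 3 SD, initial fluorescence not abnormally high, positive integrated signal ratio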;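 further: B-score derived from integrated fluorescence ratio over the kinetic read; more negative B-score means stronger inhibition of depolarization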
TRPC4 act = activators of mouse TRPC4 channel; hit rate 0.49% among 310,000; HEK293 TRPC4beta/mu-opioid, Fluo4 calcium fluorescence; active compounds read high; B-score at 10 µM;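 active means B-score above 5 SD of library B-scores, and initial fluorescence ratio not above library mean plus 5 SD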;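 further: positive B-score marks a calcium rise read as TRPC4 activation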
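Assay system – TRPC4beta and mu-opioid receptor HEK293 stable cells · Measured by – Fluo4 fluorescence, kinetic · Schedule – dye loading 45 min room temperature, 110 s kinetic read · Read-out – B-scored integrated calcium fluorescence ratio · Controls – buffer and maximal DAMGO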
TRPC6 activator = activates the mouse TRPC6 cation channel | Q61143 | AID 2550 | hit rate 0.13% among 310,000 | B-score at 10 µM | HEK293-TRPC6 membrane potential dye fluorescence; active compounds read high;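 active means B-score of the integrated fluorescence ratio above library mean plus 3 SD, and starting fluorescence ratio within library mean plus 5 SD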;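 further: higher score means more depolarization so channel activation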
Each line names hits and unclear results; the compound was inactive in the other large screens.

CCN(CC)c1ccc(NC(=O)CNCc2ccccc2Cl)c(C)c1	none
O=C(NC1CCCCCCC1)c1cnccn1	TRPC4 potent 12
Cc1cccc(CCNC(=O)COc2cc(=O)n(C)c3ccccc23)c1	none
C=CCc1cc(Cl)ccc1OCCNCCCOC	none
CC(C)(C)n1ncc2c(=O)n(CC(=O)NCCc3ccccc3)cnc21	none (no result: TRPC4 block)
N#Cc1cnn2ccn(C3OC(CO)C(O)C3O)c12 (stereo unspecified)	none
NC(=S)Nc1cccc2cc3ccccc3cc12	none
O=C(Nc1ccc2ccccc2c1)c1ccc(Cl)cc1Cl	none
Cc1cc(/C=C2/C(=N)N3C(=NC2=O)SN=C3S(C)(=O)=O)c(C)n1-c1ccccc1F	TRPC4 block -6
Cc1ccc(OCC(=O)N(C)CCc2ccccn2)cc1	TRPC4 act 89
Cc1nn(C)cc1S(=O)(=O)NCc1ccc2c(c1)OCO2	none
CCCn1c(=O)c2ccccc2n2c(SCCOc3ccc(C)cc3)nnc12	TRPC4 block -6
Cc1cc(-c2sccc2C)nc(-n2cccc2)n1	TRPC4 block -6
O=S(=O)(NCc1cc(-c2ccccc2Cl)no1)c1ccc(Cl)cc1	TRPC4 potent 10
Clc1ccc2[nH]c3c(c2c1)CNCC3	TRPC4 potent 19
CC(C)C(=O)Nc1ccc(-c2nc3ccccc3c(=O)o2)cc1	none
CCCOc1ccc(C(=O)NNC(=S)NC(=O)c2ccccc2)cc1	TRPC4 act 167
CN(CC(=O)Nc1ccccc1C(F)(F)F)C(=O)c1cccc(-n2cccc2)c1	none
CCn1ccnc1CN1CCc2c([nH]c3ccccc23)C1C(C)(C)C (stereo unspecified)	Kir21 inh -7.7
Cc1c(Cl)c([N+](=O)[O-])nn1CCCC(=O)NC1CCCCC1	none
N#C/C(=C/c1ccc(N2CCCCC2)o1)C(=O)Nc1ccc(Cl)cc1	none
Cc1cc(C(=O)N/N=C/c2cccc3ccccc23)c(C)o1	none
CCn1cc(CN2CCC(n3nccc3NC(=O)c3ccc4c(c3)OCO4)CC2)c(C)n1	none
CN1CCN(CCCN(Cc2ccco2)C(=S)Nc2ccc(Cl)cc2)CC1	none
CSCCC(NC(=O)c1ccco1)C(=O)OC(C)C(=O)NC(=O)NC1CCCCC1 (stereo unspecified)	TRPC4 act 70
OC(COc1ccc2cc(Br)ccc2c1)CN1CCCC1 (stereo unspecified)	Kir21 inh -6.8
O=S(=O)(NC1CCN(Cc2ccccc2)CC1)c1ccc2ccccc2c1	none
CN(C)CCN(C(=O)CCc1ccccc1)c1nc2c(F)cc(F)cc2s1	none
O=S(=O)(c1ccc(Br)cc1Cl)N1CCN(CCO)CC1	TRPC4 act 83
O=C(CSCc1ccccc1Br)NC1CC1	none
CCN(CC)CC(C)CNC(=O)CN1C(=O)CSc2ccc(S(=O)(=O)N3CCOCC3)cc21 (stereo unspecified)	none
Cc1ccsc1/C=N/Nc1ccc(F)cc1F	none
CCC(=O)c1c(NC(C)C)cc(C)oc1=O	none
Cc1ccc(C(C[N+](=O)[O-])c2c(C)[nH]n(-c3ccccc3)c2=O)cc1 (stereo unspecified)	Kir21 inh -12
CN(CCc1ccccn1)C(=O)CC1C(=O)NCCN1Cc1ccccc1C(F)(F)F (stereo unspecified)	TRPC4 act 131
COC(=O)c1c(C)[nH]c(C(=O)C(C)Sc2nnc(-c3cc(OC)c(OC)c(OC)c3)o2)c1C (stereo unspecified)	none
C=CCNC(=O)c1cc2c(=O)n3cc(C)ccc3nc2nc1NCC1CCCO1 (stereo unspecified)	TRPC6 inhibitor -5.9
CN(C)C(CNC(=O)Cc1cccc(C(F)(F)F)c1)c1ccccc1 (stereo unspecified)	TRPC4 block -7, TRPC4 act 161
CC(C)C[C@H]1CN=C(Nc2ccccc2)N1CCC1CCCC1	none
CN(C)C(CNc1ncnc2sccc12)c1cccs1 (stereo unspecified)	TRPC4 act 70
COc1cnc(-c2ccccn2)nc1Oc1ccccc1	none
COc1ccc(N2CCN(C(=O)CCS(=O)(=O)c3ccc4c(c3)NC(=O)CO4)CC2)cc1	none
Cc1ccc(S(=O)(=O)N(C)C)cc1NC(=O)COC(=O)/C=C/c1ccc(F)cc1	none
CCCCn1nc2cc(C(=O)NCc3ccc(OC)cc3)ccc2c1OCC	Kir21 inh -5.08 (no result: TRPC4 block)
CC(=O)Nc1ccc(S(=O)(=O)Nc2nc3ccccc3nc2N2CCc3ccccc3C2)cc1	none
Cc1ccc(CN2C(=O)NC(Cc3c[nH]c4ccccc34)C2=O)cc1 (stereo unspecified)	Kir21 inh -4.3
COC(=O)c1ccc(NC(=O)C2CCCN2C(=O)OCc2ccccc2)cc1 (stereo unspecified)	none
c1ccc(-c2ccccc2OCCCCN2CCCCCC2)cc1	Kir21 inh -6.6
Cc1c(C)n(-c2ccc(Cl)cc2)c2ncnc(N)c12	none
Cc1ccc2oc(C(=O)N(C)Cc3ccc(C)o3)c(C)c2c1	TRPC4 block -6
Cc1ccc(-n2nnnc2SCC(=O)N2CCCCC2)cc1	none
CCn1ccnc1CN1CCc2c([nH]c3ccccc23)C1CC(C)C (stereo unspecified)	none
c1ccc(OCC2CCNCC2)nc1	TRPC4 act 84
CC1(C)C[C@@H]2C[C@@](C)(CN2C(=O)c2cc(COc3cccc(C(F)(F)F)c3)on2)C1	none
C#Cc1ccc(CN2CCCC(C(=O)Nc3ccccc3Oc3cccnc3)C2)cc1 (stereo unspecified)	Kir21 inh -5.1, TRPC4 block -6
O=C(c1ccc(COc2ccccc2Br)cc1)N1CCCCC1	TRPC4 potent 10
